The source made the active and inactive calls. The calls are words filed in the database; no cut-off is given here.
Key:
[1] = system: Glycine max; assay: Inhibition of soybean 15-LOX type 1-B assessed as inhibition of conversion of linoleic acid to (9Z,11E)-(13S)-13-hydroperoxyoctadeca-9,11-dienoate at 25 ug/ml preincubated for 10 mins before substrate addition measured after 6 mins by spectrophotometry
Outline: (§1)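 Soybean lipoxygenase type I-B (80 U/well) in sodium phosphate buffer (100 mM, pH 8.0) was incubated with sample in MeOH for 10 min at 25 °C. Linoleic acid was then added and A234 was followed for 6 min. Samples were run in triplicate. Pure compounds were screened at a final 25 µg/mL.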

[2] = Inhibition of soybean 15-LOX type 1-B assessed as inhibition of conversion of linoleic acid to (9Z,11E)-(13S)-13-hydroperoxyoctadeca-9,11-dienoate preincubated for 10 mins before substrate addition measured after 6 mins by spectrophotometry; parameters: species or system Glycine max; outline: as §1
[3] = system: Radical scavenging activity; assay: Antioxidant activity assessed as DPPH radical scavenging activity; format: functional
Outline: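 DPPH radical scavenging run by a previously published method, with quercetin as positive control; triplicate tests, with absorbances averaged before calculating activity.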

[4] = molecular target: T1, Prostaglandin G/H synthase 1 (Homo sapiens, UniProt P23219); assay: Inhibition of COX1 in human platelets assessed as inhibition of conversion of arachidonic acid to PGE2 at 10 uM preincubated for 15 mins before substrate addition measured after 15 mins by enzyme immunoassay
Outline: (§2)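 Human platelets (5 × 10^7/ml) in HBSS (15 mM, pH 7.4) were incubated with compound or vehicle for 15 min at 37 °C. Arachidonic acid (100 µM) was added for 15 min and the reaction was stopped with 1 N HCl. PGE2 was measured by EIA. The assay was run by a contract laboratory.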

[5] = molecular target: T1, Prostaglandin G/H synthase 1; assay: Inhibition of COX1 in human platelets assessed as inhibition of conversion of arachidonic acid to PGE2 at 10 nM preincubated for 15 mins before substrate addition measured after 15 mins by enzyme immunoassay; outline: as §2
[6] = Metal chelating activity of the compound assessed as formation of iron complex in PBS at pH 7.4 at 50 uM after 10 secs by UV-vis spectrometry in presence of 100 uM FeCl3; format: functional
Outline: (§3)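 Compound was taken from a 1 mM methanol stock and diluted to 50 µM in PBS (10 mM, pH 7.4). Salt solution (CuSO4, FeCl3 or FeSO4) was added at 50 or 100 µM. Absorption spectra from 200–600 nm were recorded after 10 s and compared with the compound alone.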

[7] = molecular target: T1, Prostaglandin G/H synthase 1; assay: Inhibition of COX1 in human platelets assessed as inhibition of conversion of arachidonic acid to PGE2 at 0.1 uM preincubated for 15 mins before substrate addition measured after 15 mins by enzyme immunoassay; outline: as §2
[8] = molecular target: T1, Prostaglandin G/H synthase 1; assay: Inhibition of COX1 in human platelets assessed as inhibition of conversion of arachidonic acid to PGE2 preincubated for 15 mins before substrate addition measured after 15 mins by enzyme immunoassay; outline: as §2
[9] = molecular target: T2, Polyunsaturated fatty acid 5-lipoxygenase (Homo sapiens) (UniProt P09917); assay: Inhibition of human 5-LOX in human peripheral blood mononuclear leukocytes assessed as inhibition of calymycin A23187 stimulated LTB4 production at 1 uM preincubated for 15 mins before stimulation measured after 15 mins by enzyme immunoassay
T2 sequence (whole entry): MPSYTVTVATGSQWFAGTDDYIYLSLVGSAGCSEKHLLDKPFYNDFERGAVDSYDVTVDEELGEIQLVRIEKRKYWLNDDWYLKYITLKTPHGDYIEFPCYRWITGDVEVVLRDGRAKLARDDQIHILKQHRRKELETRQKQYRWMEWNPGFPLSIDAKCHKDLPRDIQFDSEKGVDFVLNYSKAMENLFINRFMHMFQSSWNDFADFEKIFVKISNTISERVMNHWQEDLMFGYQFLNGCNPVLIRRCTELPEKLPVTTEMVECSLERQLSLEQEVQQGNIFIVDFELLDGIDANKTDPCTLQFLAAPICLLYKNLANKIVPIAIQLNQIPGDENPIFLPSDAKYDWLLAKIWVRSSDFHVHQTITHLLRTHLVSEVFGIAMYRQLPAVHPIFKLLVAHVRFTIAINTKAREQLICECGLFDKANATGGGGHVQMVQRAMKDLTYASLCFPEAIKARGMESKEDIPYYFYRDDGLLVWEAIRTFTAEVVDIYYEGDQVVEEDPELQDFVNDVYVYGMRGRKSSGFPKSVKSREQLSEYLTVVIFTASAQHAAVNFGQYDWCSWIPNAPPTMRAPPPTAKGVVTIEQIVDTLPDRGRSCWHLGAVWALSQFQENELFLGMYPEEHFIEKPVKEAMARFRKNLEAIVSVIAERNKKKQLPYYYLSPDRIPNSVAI
Outline: (§4)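 Human peripheral blood mononuclear leukocytes (5 × 10^6 cells/ml) in HBSS were preincubated with compound or vehicle for 15 min at 37 °C. Calcimycin (A23187, 30 µM) was added for a further 15 min and the reaction was stopped with 1 N HCl. LTB4 was quantified by EIA. The assay was run by a contract laboratory.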

[10] = molecular target: T2, Polyunsaturated fatty acid 5-lipoxygenase (Homo sapiens); assay: Inhibition of human 5-LOX in human peripheral blood mononuclear leukocytes assessed as inhibition of calymycin A23187 stimulated LTB4 production at 10 nM preincubated for 15 mins before stimulation measured after 15 mins by enzyme immunoassay; outline: as §4
[11] = molecular target: T2, Polyunsaturated fatty acid 5-lipoxygenase (Homo sapiens); assay: Inhibition of human 5-LOX in human peripheral blood mononuclear leukocytes assessed as inhibition of calymycin A23187 stimulated LTB4 production at 10 uM preincubated for 15 mins before stimulation measured after 15 mins by enzyme immunoassay; outline: as §4
[12] = Cytotoxicity against NMRI mouse macrophages by MTT assay; format: cell-based; conditions: macrophage
Outline: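 Macrophages from the 5-LOX assay wells were used after supernatant collection. Cells received MTT (5 mg/ml in PBS, 20 µl/well) for 4 h at 37 °C, then the formazan was dissolved in DMSO and absorbance was read at 550 nm. Values are mean ± S.D., mostly from triplicate determinations.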

[13] = molecular target: T3, Prostaglandin G/H synthase 2 (Homo sapiens) (UniProt P35354); assay: Inhibition of human recombinant COX2 expressed in insect Sf21 cells assessed as inhibition of conversion of arachidonic acid to PGE2 at 1 uM preincubated for 15 mins before substrate addition measured after 5 mins by enzyme immunoassay
T3 sequence (whole entry): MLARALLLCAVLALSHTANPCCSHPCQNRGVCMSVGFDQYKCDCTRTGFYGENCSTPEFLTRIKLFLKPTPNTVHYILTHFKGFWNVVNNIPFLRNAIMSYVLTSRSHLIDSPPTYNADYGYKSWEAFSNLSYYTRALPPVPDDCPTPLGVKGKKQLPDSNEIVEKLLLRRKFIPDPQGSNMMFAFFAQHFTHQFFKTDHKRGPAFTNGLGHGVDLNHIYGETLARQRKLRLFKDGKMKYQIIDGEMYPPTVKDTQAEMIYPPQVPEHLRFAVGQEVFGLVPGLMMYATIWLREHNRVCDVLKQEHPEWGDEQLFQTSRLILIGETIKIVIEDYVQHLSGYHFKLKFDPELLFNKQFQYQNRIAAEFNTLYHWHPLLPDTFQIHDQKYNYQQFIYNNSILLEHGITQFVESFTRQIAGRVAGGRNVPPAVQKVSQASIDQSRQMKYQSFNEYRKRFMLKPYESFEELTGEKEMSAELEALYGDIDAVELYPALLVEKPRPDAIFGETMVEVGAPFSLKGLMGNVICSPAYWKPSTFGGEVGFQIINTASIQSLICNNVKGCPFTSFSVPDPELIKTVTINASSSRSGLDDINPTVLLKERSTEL
Outline: (§5)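 Human recombinant COX-2 expressed in Sf21 cells (0.11 U) was preincubated with compound or vehicle, 1 mM reduced GSH, 500 µM phenol and 1 µM hematin in Tris-HCl (100 mM, pH 7.7) for 15 min at 37 °C. Arachidonic acid (0.3 mM) was added for 5 min and the reaction was stopped with 1 N HCl. After centrifugation, PGE2 was measured by EIA.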

[14] = molecular target: T3, Prostaglandin G/H synthase 2 (Homo sapiens); assay: Inhibition of human recombinant COX2 expressed in insect Sf21 cells assessed as inhibition of conversion of arachidonic acid to PGE2 at 10 uM preincubated for 15 mins before substrate addition measured after 5 mins by enzyme immunoassay; outline: as §5
[15] = Metal chelating activity of the compound assessed as formation of iron complex in PBS at pH 7.4 at 50 uM after 10 secs by UV-vis spectrometry in presence of 100 uM FeSO4; format: functional; outline: as §3
[16] = molecular target: T2, Polyunsaturated fatty acid 5-lipoxygenase (Homo sapiens); assay: Inhibition of human 5-LOX in human peripheral blood mononuclear leukocytes assessed as inhibition of calymycin A23187 stimulated LTB4 production at 0.1 uM preincubated for 15 mins before stimulation measured after 15 mins by enzyme immunoassay; outline: as §4
[17] = molecular target: T3, Prostaglandin G/H synthase 2 (Homo sapiens); assay: Inhibition of human recombinant COX2 expressed in insect Sf21 cells assessed as inhibition of conversion of arachidonic acid to PGE2 at 0.1 uM preincubated for 15 mins before substrate addition measured after 5 mins by enzyme immunoassay; outline: as §5
[18] = molecular target: T4, Prostaglandin G/H synthase 2 (Homo sapiens, UniProt P35354); assay: Inhibition of human recombinant COX2 expressed in insect Sf21 cells assessed as inhibition of conversion of arachidonic acid to PGE2 preincubated for 15 mins before substrate addition measured after 5 mins by enzyme immunoassay; outline: as §5
T4 sequence (P35354 whole entry): T3 sequence (whole entry)

[19] = Metal chelating activity of the compound assessed as formation of copper complex in PBS at pH 7.4 at 50 uM after 10 secs by UV-vis spectrometry in presence of 100 uM CuSO4; format: functional; outline: as §3
[20] = molecular target: T5, Polyunsaturated fatty acid 5-lipoxygenase (Homo sapiens, UniProt P09917); assay: Inhibition of human 5-LOX in human peripheral blood mononuclear leukocytes assessed as inhibition of calymycin A23187-stimulated LTB4 production preincubated for 15 mins before stimulation measured after 15 mins by enzyme immunoassay; outline: as §4
T5 sequence (P09917 whole entry): T2 sequence (whole entry)

[21] = molecular target: T1, Prostaglandin G/H synthase 1; assay: Inhibition of COX1 in human platelets assessed as inhibition of conversion of arachidonic acid to PGE2 at 1 uM preincubated for 15 mins before substrate addition measured after 15 mins by enzyme immunoassay; outline: as §2
[22] = molecular target: T3, Prostaglandin G/H synthase 2 (Homo sapiens); assay: Inhibition of human recombinant COX2 expressed in insect Sf21 cells assessed as inhibition of conversion of arachidonic acid to PGE2 at 10 nM preincubated for 15 mins before substrate addition measured after 5 mins by enzyme immunoassay; outline: as §5
[23] = molecular target: T6, Polyunsaturated fatty acid 5-lipoxygenase (Mus musculus) (UniProt P48999); assay: (§6) Inhibition of 5-LOX in calcium ionophore A23187-stimulated NMRI mouse macrophage assessed as inhibition of LTC4 production preincubated for 60 mins before stimulation measured after 2 hrs by ELISA
T6 sequence (whole entry): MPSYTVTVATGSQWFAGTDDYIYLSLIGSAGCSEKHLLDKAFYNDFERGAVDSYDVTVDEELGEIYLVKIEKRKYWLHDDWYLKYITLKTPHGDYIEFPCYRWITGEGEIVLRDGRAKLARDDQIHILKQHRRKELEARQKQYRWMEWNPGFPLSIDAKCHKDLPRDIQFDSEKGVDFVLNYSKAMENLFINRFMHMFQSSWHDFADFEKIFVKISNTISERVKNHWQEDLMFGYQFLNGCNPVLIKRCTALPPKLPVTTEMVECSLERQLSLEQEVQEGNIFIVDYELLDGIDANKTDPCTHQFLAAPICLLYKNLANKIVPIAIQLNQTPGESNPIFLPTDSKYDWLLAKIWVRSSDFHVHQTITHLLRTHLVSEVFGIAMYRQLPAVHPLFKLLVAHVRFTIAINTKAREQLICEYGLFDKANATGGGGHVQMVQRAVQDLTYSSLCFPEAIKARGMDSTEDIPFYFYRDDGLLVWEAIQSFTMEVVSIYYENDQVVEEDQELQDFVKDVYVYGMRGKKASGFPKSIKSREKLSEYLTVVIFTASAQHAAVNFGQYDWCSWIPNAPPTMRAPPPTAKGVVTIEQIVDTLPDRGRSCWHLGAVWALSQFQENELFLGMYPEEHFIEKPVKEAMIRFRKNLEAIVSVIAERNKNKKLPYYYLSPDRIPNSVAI
Outline: (§7)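 Male NMRI mice (20 ± 5 g) were given 1 ml thioglycolate ip and peritoneal macrophages were lavaged with PBS 3 days later. Cells were adhered overnight at 5 × 10^5 cells/well and then moved to serum-free DMEM. Compound was added for 60 min at 37 °C, then A23187 to a final 10^-6 M for 2 h. Supernatant cysLTs were measured by ELISA against a standard curve. Values are mean ± S.D., mostly triplicate, compared by unpaired t-test.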

[24] = molecular target: T7, Polyunsaturated fatty acid 5-lipoxygenase (Mus musculus, UniProt P48999); assay: as §6; outline: as §7
T7 sequence (P48999 whole entry): T6 sequence (whole entry)

T1 sequence (P23219 whole entry): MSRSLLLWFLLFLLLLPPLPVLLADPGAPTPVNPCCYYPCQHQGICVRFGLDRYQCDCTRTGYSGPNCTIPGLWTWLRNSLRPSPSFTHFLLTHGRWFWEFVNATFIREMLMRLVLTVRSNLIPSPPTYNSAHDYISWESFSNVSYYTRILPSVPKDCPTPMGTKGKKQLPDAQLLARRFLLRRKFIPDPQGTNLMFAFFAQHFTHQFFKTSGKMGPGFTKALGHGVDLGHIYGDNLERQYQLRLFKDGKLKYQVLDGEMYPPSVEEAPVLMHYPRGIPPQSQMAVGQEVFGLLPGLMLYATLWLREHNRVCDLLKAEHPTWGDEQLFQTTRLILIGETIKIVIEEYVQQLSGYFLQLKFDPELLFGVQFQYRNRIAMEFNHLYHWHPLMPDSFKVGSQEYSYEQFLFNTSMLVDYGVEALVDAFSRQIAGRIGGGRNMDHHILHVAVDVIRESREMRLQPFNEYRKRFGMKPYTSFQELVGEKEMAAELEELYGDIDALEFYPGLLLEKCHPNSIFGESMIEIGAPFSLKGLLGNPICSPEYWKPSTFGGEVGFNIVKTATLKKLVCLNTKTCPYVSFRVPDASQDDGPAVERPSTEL

SMILES: CC(Cc1ccc(O)c(O)c1)C(C)Cc1ccc(O)c(O)c1 (stereo unspecified) [NORDIHYDROGUAIARETIC ACID]
- inhibition [1]: 88.8%
- IC50 [2]: 9.82 µM

SMILES: O=c1c(O)c(-c2ccc(O)c(O)c2)oc2cc(O)cc(O)c12 [QUERCETIN]
- IC50 [3]: 6.91 µM

SMILES: CC(=O)c1c(O)cc(O)c(C/C=C(\C)CCC=C(C)C)c1O
- inhibition [4]: 91%
- inhibition [5]: -5%
- Activity [6]: inactive
- inhibition [7]: -1%
- IC50 [8]: 6.9 µM
- inhibition [9]: 75%
- inhibition [10]: 6%
- inhibition [11]: 102%
- Activity [12]: Non-toxic
- inhibition [13]: 60%
- inhibition [14]: 100%
- Activity [15]: inactive
- inhibition [16]: 13%
- inhibition [17]: 28%
- IC50 [18]: 0.4 µM
- Activity [19]: inactive
- IC50 [2]: 20.4 µM
- IC50 [20]: 0.42 µM
- inhibition [21]: -9%
- inhibition [22]: 14%
- inhibition [23]: Dose-dependent effect
- IC50 [24]: 1.8 µM
- IC50 [3]: 46 µM

— ChEMBL document CHEMBL1914366, “Bioassay-guided identification of an anti-inflammatory prenylated acylphloroglucinol from Melicope ptelefolia and molecular insights into its interaction with 5-lipoxygenase” (Bioorg Med Chem, 2011)
